Here are results for 30 sequences from the array DNA melting data of Ke et al. (doi:10.1101/2024.01.08.574731).

Data set [1] can be described thus: melting temperature; fluorescence melt of hairpins on a sequencing array, two-state fit, raised by 9.35 °C to match UV melts. As to conditions: sodium 0.088 M. The method in brief:
(§1)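 Cy3 fluorescence of library hairpins on a sequenced MiSeq flow cell, with annealed Cy3 and quencher oligos, was imaged in 50 mM Na-HEPES pH 8.0, 25 mM NaCl in 2.5 °C steps up to 60 °C. Signals were normalised to pre-quench Cy3 and to control variants. Melting temperature and folding enthalpy came from bootstrapped two-state fits, inverse-variance combined over four replicates. Fitted temperatures were raised by 9.35 °C to match UV melts.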

The nature of data set [2]: folding enthalpy; higher = less favourable; fluorescence melt of hairpins on a sequencing array, two-state fit. As to conditions: sodium 0.088 M. The method in brief:
as §1

As to GGTGCCGAAAGGCGTACC ((((((....)))..))), the Tm in data set [1] came out at 48.5 °C. Besides, the folding enthalpy in data set [2] was -15.5 kcal/mol.
For GAACCCGAAAGGGATTC ((((((....))).))) the same measures were 46.4 °C and -14.4 kcal/mol.
In the same order, the values of GTGCCACGAAAGTGTCAC (((.(((....))).))) are 53.1 °C and -30 kcal/mol.
Take GGTTGCGAAAGCAGACC ((((((....))).))): the Tm in data set [1] is 51 °C. Further, the folding enthalpy in data set [2] is -27.2 kcal/mol.
With GTAATAGAAATATTAC ((((((....)))))), the Tm in data set [1] amounted to 32 °C. In addition, the folding enthalpy in data set [2] was -16.6 kcal/mol.
In the same order, the values of GATGCTGCGAAAGCAATC (((..(((....)))))) are 29.3 °C and -9.87 kcal/mol.
On to CGTGCGGAAACGCCAACG ((((((....)))..))), for which the Tm in data set [1] stood at 39.4 °C. For the same sequence, the folding enthalpy in data set [2] was -19.2 kcal/mol.
As for CGCCTACGGAAACGTGCG (((..(((....)))))), the Tm in data set [1] stood at 39.4 °C. The folding enthalpy in data set [2] was -23.2 kcal/mol.
In the same order, the values of GCTAGAGGAAACTCTAGC (((((((....))))))) are 58.5 °C and -44 kcal/mol.
Take GCGACCGAAAGGTTCGC ((((((....))).))): the Tm in data set [1] was found to be 65.6 °C. Besides, the folding enthalpy in data set [2] was -33 kcal/mol.
For TAGGGGAAACCCTA (((((....))))) the same measures were 40.2 °C and -15.3 kcal/mol.
For GTGCCCCGAAAGGGACAC (((.(((....))).))) the same measures were 62.5 °C and -42.9 kcal/mol.
For GGGATCGAAAGATTTCCC ((((((....)))..))) the same measures were 32.3 °C and -19 kcal/mol.
For GTCGAAGGAAACTTTGAC (((.(((....))).))), the Tm in data set [1] stood at 44.5 °C. Besides, the folding enthalpy in data set [2] is -31.1 kcal/mol.
For GCGATCGAAAGATGCGC ((((((....))).))), in data set [1], the Tm amounted to 53.6 °C. Further, the folding enthalpy in data set [2] was -27.8 kcal/mol.
In the same order, the values of GCGACTCGAAAGAGACGC (((.(((....))).))) are 62.3 °C and -48.5 kcal/mol.
For GATCGGTGTACCGATC ((((((....)))))) the same measures were 65.8 °C and -36.3 kcal/mol.
With GGGTGTGGAAACACATCC ((.((((....)))).)), in data set [1], the Tm was determined as 52.5 °C. For the same sequence, the folding enthalpy in data set [2] was -26.4 kcal/mol.
In the same order, the values of GGTGATGGAAACATTACC (((.(((....))).))) are 45.2 °C and -30.2 kcal/mol.
For GACTAACGAAAGTTGTC (((.(((....)))))) the same measures were 42.4 °C and -24.1 kcal/mol.
As for GATCAGGAGCCTGATC ((((((....)))))), in data set [1], the Tm was 49.9 °C. For the same sequence, the folding enthalpy in data set [2] was -31.6 kcal/mol.
Consider GTCCCGGGAAACCGGGGC (.(((((....))))).), for which the Tm in data set [1] was 64.3 °C. Also, the folding enthalpy in data set [2] was -19 kcal/mol.
Consider GTGTACGAAAGTACGCAC ((((((....)))..))), for which the Tm in data set [1] was 49.9 °C. Further, the folding enthalpy in data set [2] is -14.5 kcal/mol.
In the same order, the values of GCAACGCGAAAGCTATGC (((..((....))..))) are 36.8 °C and -11.6 kcal/mol.
For GTATCCGAAAGGATCTAC ((((((....)))..))) the same measures were 39.1 °C and -13.7 kcal/mol.
Take GGATCCGGAAACGGACCC ((.((((....)))).)): in data set [1], the Tm came to 50.4 °C. Moreover, the folding enthalpy in data set [2] is -21.2 kcal/mol.
For GTCGGCGAAAGCCGCGAC ((((((....)))..))) the same measures were 57.7 °C and -11.6 kcal/mol.
In the same order, the values of GTCTTACGAAAGTATGAC (((.(((....))).))) are 48.3 °C and -30.9 kcal/mol.
For GATTCACGAAAGTGGATC (((.(((....))).))) the same measures were 52.5 °C and -39.1 kcal/mol.
With GGTAACGAAAGTTTCACC ((((((....)))..))), the Tm in data set [1] was determined as 28.8 °C. Further, the folding enthalpy in data set [2] was -9.74 kcal/mol.
